Converted amounts (≈) assume the structure as drawn. Bounds are passed on as bounds.

Assay [1] concerns the target T1, Sterol 14-alpha demethylase cyp51A (Neosartorya fumigata (strain ATCC MYA-4609 / Af293 / CBS 101355 / FGSCA1100) (Aspergillus fumigatus), UniProt Q4WNT5).
T1 sequence (Q4WNT5 whole entry): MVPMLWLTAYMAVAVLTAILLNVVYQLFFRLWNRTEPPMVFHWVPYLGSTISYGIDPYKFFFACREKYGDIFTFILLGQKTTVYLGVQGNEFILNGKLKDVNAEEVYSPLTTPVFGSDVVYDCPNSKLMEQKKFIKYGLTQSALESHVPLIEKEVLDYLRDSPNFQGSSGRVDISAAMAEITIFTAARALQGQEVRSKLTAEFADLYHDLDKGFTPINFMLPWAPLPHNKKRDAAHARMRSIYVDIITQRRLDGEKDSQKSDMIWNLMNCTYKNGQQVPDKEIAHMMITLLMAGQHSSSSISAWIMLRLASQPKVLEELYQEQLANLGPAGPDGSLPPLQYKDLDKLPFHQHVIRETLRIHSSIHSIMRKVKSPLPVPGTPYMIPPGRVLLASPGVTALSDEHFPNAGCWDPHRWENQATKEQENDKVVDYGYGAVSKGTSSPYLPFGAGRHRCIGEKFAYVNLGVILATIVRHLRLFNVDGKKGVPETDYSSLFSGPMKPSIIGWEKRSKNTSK
Put plainly: Binding affinity to Aspergillus fumigatus AF293 sterol 14-alpha demethylase isoenzyme A expressed in Escherichia coli. In short, it runs like this: (§1)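 His-tagged CYP51 (Af293 sequence, codon-optimised, E. coli-expressed), cholate-solubilised and Ni-NTA purified, at 1 μM in 0.1 M Tris-HCl pH 8.1 with 25% glycerol. Azole (0.05 mg/ml DMSO stock) titrated in split 4.5 mm cuvettes, with DMSO added to the reference. Difference spectra were read at 500–350 nm. Peak-to-trough change was plotted against concentration. Kd came from Morrison (tight binding), Michaelis-Menten or Hill fits.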

The target in assay [2] is T2, 14-alpha sterol demethylase (Neosartorya fumigata (Aspergillus fumigatus), UniProt Q96W81).
T2 sequence (Q96W81 whole entry): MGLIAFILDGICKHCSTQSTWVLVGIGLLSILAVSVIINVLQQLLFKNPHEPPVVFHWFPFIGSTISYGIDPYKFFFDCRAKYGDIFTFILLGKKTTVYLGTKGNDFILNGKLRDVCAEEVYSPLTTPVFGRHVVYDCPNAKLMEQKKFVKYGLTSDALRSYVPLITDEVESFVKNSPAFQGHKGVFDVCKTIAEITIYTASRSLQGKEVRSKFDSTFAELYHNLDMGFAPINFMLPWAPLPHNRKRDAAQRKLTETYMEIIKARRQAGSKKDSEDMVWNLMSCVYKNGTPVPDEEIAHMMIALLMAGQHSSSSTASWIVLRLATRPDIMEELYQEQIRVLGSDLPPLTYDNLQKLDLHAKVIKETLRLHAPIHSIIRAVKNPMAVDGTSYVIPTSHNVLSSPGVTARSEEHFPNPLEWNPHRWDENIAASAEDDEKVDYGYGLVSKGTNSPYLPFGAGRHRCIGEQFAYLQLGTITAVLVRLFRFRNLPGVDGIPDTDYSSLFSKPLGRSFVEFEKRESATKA
Put plainly: Binding affinity to Aspergillus fumigatus AF293 sterol 14-alpha demethylase isoenzyme B expressed in Escherichia coli assessed as tight binding affinity constant. In short, it runs like this: as §1

The test system of assay [3] is Aspergillus fumigatus. As to the kind of experiment: Antimicrobial activity against sterol 14-alpha demethylase isoenzyme B-deficient Aspergillus fumigatus CEA10. It counts as functional.
Assay [4] deals with Lanosterol 14-alpha demethylase (Candida albicans (strain SC5314 / ATCC MYA-2876) (Yeast), UniProt P10613). Put plainly: Binding affinity to Candida albicans CYP51.
In assay [5] the test system is Aspergillus fumigatus. Put plainly: Antimicrobial activity against Aspergillus fumigatus AF293. Format: functional.
A short description of assay [6]: Binding affinity to Mycobacterium smegmatis CYP51. On the set-up: species or system Mycolicibacterium smegmatis.
Assay [7] deals with Aspergillus fumigatus. As to the kind of experiment: Antimicrobial activity against sterol 14-alpha demethylase isoenzyme A-deficient Aspergillus fumigatus CEA10. Format: functional.
Assay [8] deals with Aspergillus fumigatus. Put plainly: Antimicrobial activity against Aspergillus fumigatus CEA10. It counts as functional.
For assay [9], the system named is Aspergillus fumigatus. As to the kind of experiment: Antimicrobial activity against Aspergillus fumigatus CM237. Format: functional.
For assay [10], the target named is T2, 14-alpha sterol demethylase. Put plainly: Binding affinity to Aspergillus fumigatus AF293 sterol 14-alpha demethylase isoenzyme B expressed in Escherichia coli. In short, it runs like this:
as §1

Assay [11] deals with Aspergillus fumigatus. Put plainly: Antimicrobial activity against sterol 14-alpha demethylase isoenzyme A-deficient Aspergillus fumigatus CM237. Format: functional.

Chain of Lanosterol 14-alpha demethylase (P10613 whole entry): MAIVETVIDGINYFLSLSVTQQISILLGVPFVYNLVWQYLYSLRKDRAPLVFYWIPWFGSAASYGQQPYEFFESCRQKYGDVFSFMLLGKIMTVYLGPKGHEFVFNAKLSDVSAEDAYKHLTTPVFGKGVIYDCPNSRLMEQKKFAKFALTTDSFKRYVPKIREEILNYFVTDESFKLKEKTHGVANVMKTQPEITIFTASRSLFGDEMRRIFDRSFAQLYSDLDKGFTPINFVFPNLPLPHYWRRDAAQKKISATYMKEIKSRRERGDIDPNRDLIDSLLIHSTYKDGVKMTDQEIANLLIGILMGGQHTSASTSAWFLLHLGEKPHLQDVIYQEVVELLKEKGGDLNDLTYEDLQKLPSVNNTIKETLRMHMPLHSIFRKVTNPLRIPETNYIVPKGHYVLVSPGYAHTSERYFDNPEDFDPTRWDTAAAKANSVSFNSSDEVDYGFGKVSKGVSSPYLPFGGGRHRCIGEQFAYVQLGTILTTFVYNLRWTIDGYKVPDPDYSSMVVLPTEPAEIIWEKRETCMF

Usually Kd stands for a measure of binding affinity in units of concentration. As to `Clc1ccccc1C(c1ccccc1)(c1ccccc1)n1ccnc1` [CLOTRIMAZOLE], the Kd came to 4790 nM in assay [1] and 103 nM in assay [2].

One may read the MIC as the lowest concentration found to suppress growth. `OC(Cn1cncn1)(Cn1cncn1)c1ccc(F)cc1F` [FLUCONAZOLE]: the figures for the Kd in assay [1], in [4] and in assay [6] were 11900 nM, 45 nM and 19000 nM, respectively. Moreover, the MIC was > 327 µg/mL in assay [3] (read-out: MIC), 105 µg/mL in [5] (read-out: MIC), 20 µg/mL in assay [7] (read-out: MIC) and > 327 µg/mL in assay [8] (read-out: MIC).

In the case of `CCC(C)n1ncn(-c2ccc(N3CCN(c4ccc(OCC5COC(Cn6cncn6)(c6ccc(Cl)cc6Cl)O5)cc4)CC3)cc2)c1=O` (centres undefined) [ITRACONAZOLE], the figures for the equilibrium dissociation constant (Kd) in assay [1] and in [2] were 1010 nM and 31 nM, respectively. Besides, the MIC in [3] was 0.85 µM; in assay [5], 0.71 µM; in assay [7], 0.053 µM; in assay [8] it was 0.85 µM.

On to `CC[C@@H]([C@H](C)O)n1ncn(-c2ccc(N3CCN(c4ccc(OC[C@@H]5CO[C@@](Cn6cncn6)(c6ccc(F)cc6F)C5)cc4)CC3)cc2)c1=O` [POSACONAZOLE], for which the Kd was found to be 2690 nM in assay [1] and 73 nM in [2]. In assay [5], this compound registered an MIC of 0.72 µM.

As for `C[C@@H](c1ncncc1F)[C@](O)(Cn1cncn1)c1ccc(F)cc1F` [VORICONAZOLE], the figures for the Kd in assay [1], in [2] and in [10] were 3630 nM, 429 nM and 423 nM, respectively. For the same compound, the MIC in [5] worked out at 0.72 µM; in [9], 1.49 µM (≈ 0.52 µg/mL); in [11], 0.34 µM (≈ 0.119 µg/mL).

The values above are taken from ChEMBL document CHEMBL1671727, “Expression, purification, and characterization of Aspergillus fumigatus sterol 14-alpha demethylase (CYP51) isoenzymes A and B” (Antimicrob Agents Chemother, 2010).
